Source: paper PMC3546530 (Cancer prevention research (Philadelphia, Pa.), 2012)
Where two headings read alike, the source gives them in different places.

Experiments:
tumor cell growth = conditions: cited from earlier work
[1] = test system: β-catenin in HCT 116 cells; experiment: β-Catenin levels; type: cell-based, human; conditions: HCT 116, 100 μmol/L
Method in brief: (§1)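 Cells were lysed in ice-cold membrane lysis buffer (Triton X-100, MgCl2, KCl, DTT, HEPES, NaF, protease inhibitors) or in nuclear lysis buffer (HEPES, NaCl, EDTA, 25% glycerol). Nuclear lysates were kept at 4° C with vortexing every 5 min for 1 h, then centrifuged. Protein was measured by Lowry, separated by 12% SDS-PAGE and moved to nitrocellulose. Blots were blocked in 5% BSA/0.05% Tween 20, probed with primary antibody overnight at 4° C and HRP secondary for 1 h, and read by ECL.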

PDE9A = PDE9A (Homo sapiens, UniProt O76083); experiment: Recombinant PDE isozyme assay; type: biochemical
Method in brief: (§2)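 Purified recombinant human PDE isozymes were assayed by IMAP fluorescence polarization, in which binding of hydrolysed nucleotide to immobilised metal complexes raises polarization.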

[2] = test system: HCT 116 colon tumor cells; experiment: Growth assay; type: cell-based; conditions: Homo sapiens, HCT-116, read-out: growth inhibition IC50
Method in brief: (§3)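 Colon tumor cells were kept in RPMI-1640 with 5% FBS and 4 mmol/L glutamine at 37° C, 5% CO2. They were plated at 5,000 per well, left to adhere overnight, and exposed for 72 h to a 2-log range of test compound. Viability was measured as ATP content by CellTiter-Glo, relative to vehicle.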

PDE8A = PDE8A (Homo sapiens, UniProt O60658); experiment: Recombinant PDE isozyme assay; type: biochemical
Method in brief: as §2

[3] = test system: intracellular cGMP in HEK293 cells; experiment: Intracellular cGMP levels; type: cell-based, human; conditions: HEK293, 50 μmol/L SNP plus 1, 3, or 10 μmol/L compound
PDE4B = PDE4B (Homo sapiens, UniProt Q07343); experiment: Recombinant PDE isozyme assay; type: biochemical
Method in brief: as §2

PDE11A = PDE11A (Homo sapiens, UniProt Q9HCR9); experiment: Recombinant PDE isozyme assay; type: biochemical
Chain of PDE11A (Q9HCR9 whole entry): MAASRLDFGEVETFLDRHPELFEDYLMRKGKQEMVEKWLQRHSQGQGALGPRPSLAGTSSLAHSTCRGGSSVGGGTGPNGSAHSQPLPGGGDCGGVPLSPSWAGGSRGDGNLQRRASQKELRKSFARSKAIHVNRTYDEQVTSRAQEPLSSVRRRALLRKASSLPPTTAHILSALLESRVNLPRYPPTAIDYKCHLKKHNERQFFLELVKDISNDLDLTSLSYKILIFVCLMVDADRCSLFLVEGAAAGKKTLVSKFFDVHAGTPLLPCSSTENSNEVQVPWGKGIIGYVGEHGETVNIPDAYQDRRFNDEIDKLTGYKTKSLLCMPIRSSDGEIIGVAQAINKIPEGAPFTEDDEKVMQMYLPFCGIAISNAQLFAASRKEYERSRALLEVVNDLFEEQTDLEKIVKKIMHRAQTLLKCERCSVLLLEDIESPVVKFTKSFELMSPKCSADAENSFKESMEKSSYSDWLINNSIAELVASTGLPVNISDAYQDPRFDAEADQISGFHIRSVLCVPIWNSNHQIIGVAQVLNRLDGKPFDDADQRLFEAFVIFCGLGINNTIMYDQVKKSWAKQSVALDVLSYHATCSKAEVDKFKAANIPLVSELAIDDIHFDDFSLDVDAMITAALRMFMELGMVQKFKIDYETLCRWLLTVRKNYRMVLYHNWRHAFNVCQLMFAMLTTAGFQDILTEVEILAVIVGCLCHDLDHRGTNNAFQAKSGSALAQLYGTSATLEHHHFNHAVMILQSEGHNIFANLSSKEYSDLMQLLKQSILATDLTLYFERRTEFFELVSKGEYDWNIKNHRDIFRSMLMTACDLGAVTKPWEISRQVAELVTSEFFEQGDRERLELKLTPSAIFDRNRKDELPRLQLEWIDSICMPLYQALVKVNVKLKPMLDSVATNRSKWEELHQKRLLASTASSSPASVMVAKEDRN
Method in brief: as §2

PDE1A = PDE1A (Homo sapiens, UniProt P54750); experiment: Recombinant PDE isozyme assay; type: biochemical
Chain of PDE1A (P54750 whole entry): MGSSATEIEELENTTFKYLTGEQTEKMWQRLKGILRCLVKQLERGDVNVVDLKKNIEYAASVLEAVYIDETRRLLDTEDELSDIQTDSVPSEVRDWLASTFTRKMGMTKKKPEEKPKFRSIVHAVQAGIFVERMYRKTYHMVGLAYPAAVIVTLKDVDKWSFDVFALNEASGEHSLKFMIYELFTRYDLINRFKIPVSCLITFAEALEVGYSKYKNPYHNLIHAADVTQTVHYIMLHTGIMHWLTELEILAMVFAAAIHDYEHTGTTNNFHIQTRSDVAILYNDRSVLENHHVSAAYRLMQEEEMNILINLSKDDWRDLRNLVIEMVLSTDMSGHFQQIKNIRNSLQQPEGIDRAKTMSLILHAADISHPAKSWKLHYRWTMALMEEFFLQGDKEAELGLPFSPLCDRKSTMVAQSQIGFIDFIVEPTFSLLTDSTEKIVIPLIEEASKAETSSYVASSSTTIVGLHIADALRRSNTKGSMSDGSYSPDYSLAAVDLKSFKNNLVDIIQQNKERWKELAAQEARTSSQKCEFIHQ
Method in brief: as §2

[4] = test system: β-catenin–mediated Tcf transcriptional activity in HCT 116 cells; experiment: TOP/FOP-flash Tcf luciferase reporter assay; type: cell-based, human; conditions: HCT 116, 24 hours
Method in brief: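 HCT 116 cells in 24-well plates were cotransfected with 0.1 μg TOP-flash (wild-type Tcf sites) or FOP-flash (mutated sites, nonspecific control) plus 0.1 μg β-galactosidase vector. After 24 h treatment with test compound, luciferase activity was measured and normalised to β-galactosidase activity.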

[5] = test system: total cGMP hydrolysis in HT-29 whole-cell lysates; experiment: cGMP PDE activity in tumor cell lysate; type: biochemical, human; conditions: read-out: total cGMP hydrolysis IC50; HT-29 whole-cell lysate
Method in brief: (§4)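 HT-29 cells were lysed in PDE activity buffer (20 mmol/L Tris-acetate, 5 mmol/L Mg acetate, 1 mmol/L EGTA, 1.0% Triton X-100, 50 mmol/L NaF, protease inhibitors, pH 7.4). Lysate protein was titrated to the mid portion of the activity curve.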

survivin in HT-29 cells = experiment: Survivin expression; type: cell-based, human; conditions: 10 μmol/L, slightly longer duration than β-catenin decrease
Method in brief: as §1

[6] = test system: HCT 116 colon tumor cells; experiment: Apoptosis assay; type: cell-based, human; conditions: 24 hours, vehicle 3%
Method in brief: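 HCT 116 cells were seeded at 1 × 10^6 per 10-cm dish and grown 48 h, then treated with test compound or vehicle for 24 h. Floating and attached cells were pooled, fixed in 10% neutral buffered formalin on ice for 15 min, and stained for DNA strand breaks by APO-BrdU TUNEL with AlexaFluor-488. TUNEL-positive cells were counted by flow cytometry, ≥5,000 events, in triplicate.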

[7] = test system: total cAMP hydrolysis in HT-29 whole-cell lysates; experiment: cAMP PDE activity in tumor cell lysate; type: biochemical, human; conditions: read-out: total cAMP hydrolysis IC50; HT-29 whole-cell lysate
Method in brief: as §4

PDE2A = PDE2A (Homo sapiens, UniProt O00408); experiment: Recombinant PDE isozyme assay; type: biochemical
purified ovine COX-2 = purified ovine COX-2 (Ovis aries, UniProt P79208); experiment: COX-2 colorimetric activity assay; type: biochemical
Chain of purified ovine COX-2 (P79208 17-603): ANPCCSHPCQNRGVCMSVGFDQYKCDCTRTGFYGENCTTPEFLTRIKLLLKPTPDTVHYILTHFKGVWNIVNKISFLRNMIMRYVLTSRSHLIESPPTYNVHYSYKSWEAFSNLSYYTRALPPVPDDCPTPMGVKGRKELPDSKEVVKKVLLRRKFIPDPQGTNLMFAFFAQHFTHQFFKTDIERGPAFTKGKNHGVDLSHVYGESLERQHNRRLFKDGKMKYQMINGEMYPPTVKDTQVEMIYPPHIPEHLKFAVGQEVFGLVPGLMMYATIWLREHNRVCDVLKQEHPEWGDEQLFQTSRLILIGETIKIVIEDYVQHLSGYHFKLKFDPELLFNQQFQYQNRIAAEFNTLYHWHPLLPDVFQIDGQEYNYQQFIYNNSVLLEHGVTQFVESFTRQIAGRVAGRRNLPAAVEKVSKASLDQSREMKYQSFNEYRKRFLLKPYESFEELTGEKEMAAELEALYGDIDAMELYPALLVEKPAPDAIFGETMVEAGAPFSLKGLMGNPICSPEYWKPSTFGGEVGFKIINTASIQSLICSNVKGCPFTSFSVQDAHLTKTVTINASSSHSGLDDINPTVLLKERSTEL

[8] = test system: HCT 116 colon tumor cells; experiment: Proliferation assay; type: cell-based; conditions: Homo sapiens, HCT-116, 24 h, read-out: inhibition of cell proliferation
Method in brief: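 HCT 116 cells were seeded at 1.5 × 10^6 per 10-cm dish overnight, then serum-starved for 24 h. Test compound or vehicle (0.1% DMSO) was added in RPMI-1640 with 5% serum for 4 h, followed by 16 μmol/L EdU (final) for a further 18 h. EdU incorporation was read with Click-iT Alexa Fluor 488 by flow cytometry, ≥5,000 events, in triplicate.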

[9] = test system: cleaved caspase-3 in HT-29 cells; experiment: Caspase-3 cleavage; type: cell-based, human; conditions: HT-29, 10 μmol/L
Method in brief: as §1

PDE6C = PDE6C (Homo sapiens, UniProt P51160); experiment: Recombinant PDE isozyme assay; type: biochemical
Method in brief: as §2

[10] = molecular target: PDE5A (purified recombinant PDE5) (Homo sapiens, UniProt O76074); experiment: Recombinant PDE isozyme assay; type: biochemical
Method in brief: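 IMAP fluorescence polarization assay run on recombinant enzyme per kit instructions. Substrates: TAMRA-cGMP or fluorescein-cAMP, each at 50 nmol/L final. Hydrolysed cyclic nucleotide binds immobilized metal coordination complexes, raising polarization.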

purified ovine COX-1 = purified ovine COX-1 (Ovis aries, UniProt P05979); experiment: COX-1 colorimetric activity assay; type: biochemical
Chain of purified ovine COX-1 (P05979 25-600): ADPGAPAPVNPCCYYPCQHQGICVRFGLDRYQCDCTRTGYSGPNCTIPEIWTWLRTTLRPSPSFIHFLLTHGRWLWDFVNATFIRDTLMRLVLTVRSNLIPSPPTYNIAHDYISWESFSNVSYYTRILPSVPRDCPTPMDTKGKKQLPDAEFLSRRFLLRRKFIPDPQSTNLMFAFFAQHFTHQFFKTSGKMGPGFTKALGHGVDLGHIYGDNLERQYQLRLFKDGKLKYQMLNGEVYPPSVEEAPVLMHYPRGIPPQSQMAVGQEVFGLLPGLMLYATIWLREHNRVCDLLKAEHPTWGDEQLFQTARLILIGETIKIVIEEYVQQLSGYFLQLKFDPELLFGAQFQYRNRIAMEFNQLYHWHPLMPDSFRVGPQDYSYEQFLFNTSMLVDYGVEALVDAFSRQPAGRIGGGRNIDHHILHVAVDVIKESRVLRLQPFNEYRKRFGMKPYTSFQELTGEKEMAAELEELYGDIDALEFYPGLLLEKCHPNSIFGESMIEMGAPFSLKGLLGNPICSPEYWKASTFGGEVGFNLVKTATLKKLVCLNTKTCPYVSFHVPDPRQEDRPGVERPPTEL

[11] = test system: nuclear β-catenin in HT-29 cells; experiment: Nuclear β-catenin levels; type: cell-based, human
Method in brief: as §1

PDE3B = PDE3B (Homo sapiens, UniProt Q13370); experiment: Recombinant PDE isozyme assay; type: biochemical
Method in brief: as §2

[12] = test system: PKG (VASP phosphorylation) in HT-29 cells; experiment: PKG activation; type: cell-based, human; conditions: HT-29, 5 μmol/L; remained elevated for 5 hours
HT-29 colon tumor cells = experiment: Growth assay; type: cell-based; conditions: Homo sapiens, HT-29, read-out: growth inhibition IC50
Method in brief: as §3

[13] = test system: HT-29, SW480, and HCT 116 colon tumor cell lines; experiment: Growth assay; type: cell-based; conditions: Homo sapiens, 72 h, read-out: growth inhibition IC50
Method in brief: as §3

[14] = test system: LPS-stimulated U937 promonocytic cells; experiment: PGE2 production assay; type: cell-based, human
Method in brief: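 U937 promonocytic cells were differentiated with 10 nmol/L PMA for 48 h, washed, and plated at 1.0 × 10^6 cells per well to adhere overnight. They were stimulated with 10 μg/mL LPS and treated with test compound for 24 h. PGE2 in supernatants was measured by HTRF competitive FRET between a PGE2–d2 conjugate and an anti-PGE2 antibody.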

PDE1C = PDE1C (Homo sapiens, UniProt Q14123); experiment: Recombinant PDE isozyme assay; type: biochemical
Chain of PDE1C (Q14123 whole entry): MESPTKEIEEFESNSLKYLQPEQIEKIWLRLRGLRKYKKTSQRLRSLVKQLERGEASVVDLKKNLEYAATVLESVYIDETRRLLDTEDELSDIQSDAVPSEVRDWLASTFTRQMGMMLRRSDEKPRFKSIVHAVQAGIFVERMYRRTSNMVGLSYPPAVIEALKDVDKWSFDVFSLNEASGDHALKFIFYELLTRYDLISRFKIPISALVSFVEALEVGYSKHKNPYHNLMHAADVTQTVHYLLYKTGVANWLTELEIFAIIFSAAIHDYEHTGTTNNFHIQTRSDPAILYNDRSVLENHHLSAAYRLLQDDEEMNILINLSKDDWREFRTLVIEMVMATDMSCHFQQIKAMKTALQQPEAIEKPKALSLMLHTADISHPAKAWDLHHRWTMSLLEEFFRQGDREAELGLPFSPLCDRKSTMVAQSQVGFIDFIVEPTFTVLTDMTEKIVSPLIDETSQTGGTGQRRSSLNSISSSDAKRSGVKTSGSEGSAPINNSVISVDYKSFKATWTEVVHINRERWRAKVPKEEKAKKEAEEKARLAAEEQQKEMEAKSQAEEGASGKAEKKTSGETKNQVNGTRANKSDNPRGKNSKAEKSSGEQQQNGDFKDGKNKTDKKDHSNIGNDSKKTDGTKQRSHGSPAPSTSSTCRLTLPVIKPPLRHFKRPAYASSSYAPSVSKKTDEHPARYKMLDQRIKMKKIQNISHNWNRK
Method in brief: as §2

PDE3A = PDE3A (Homo sapiens, UniProt Q14432); experiment: Recombinant PDE isozyme assay; type: biochemical
Chain of PDE3A (Q14432 whole entry): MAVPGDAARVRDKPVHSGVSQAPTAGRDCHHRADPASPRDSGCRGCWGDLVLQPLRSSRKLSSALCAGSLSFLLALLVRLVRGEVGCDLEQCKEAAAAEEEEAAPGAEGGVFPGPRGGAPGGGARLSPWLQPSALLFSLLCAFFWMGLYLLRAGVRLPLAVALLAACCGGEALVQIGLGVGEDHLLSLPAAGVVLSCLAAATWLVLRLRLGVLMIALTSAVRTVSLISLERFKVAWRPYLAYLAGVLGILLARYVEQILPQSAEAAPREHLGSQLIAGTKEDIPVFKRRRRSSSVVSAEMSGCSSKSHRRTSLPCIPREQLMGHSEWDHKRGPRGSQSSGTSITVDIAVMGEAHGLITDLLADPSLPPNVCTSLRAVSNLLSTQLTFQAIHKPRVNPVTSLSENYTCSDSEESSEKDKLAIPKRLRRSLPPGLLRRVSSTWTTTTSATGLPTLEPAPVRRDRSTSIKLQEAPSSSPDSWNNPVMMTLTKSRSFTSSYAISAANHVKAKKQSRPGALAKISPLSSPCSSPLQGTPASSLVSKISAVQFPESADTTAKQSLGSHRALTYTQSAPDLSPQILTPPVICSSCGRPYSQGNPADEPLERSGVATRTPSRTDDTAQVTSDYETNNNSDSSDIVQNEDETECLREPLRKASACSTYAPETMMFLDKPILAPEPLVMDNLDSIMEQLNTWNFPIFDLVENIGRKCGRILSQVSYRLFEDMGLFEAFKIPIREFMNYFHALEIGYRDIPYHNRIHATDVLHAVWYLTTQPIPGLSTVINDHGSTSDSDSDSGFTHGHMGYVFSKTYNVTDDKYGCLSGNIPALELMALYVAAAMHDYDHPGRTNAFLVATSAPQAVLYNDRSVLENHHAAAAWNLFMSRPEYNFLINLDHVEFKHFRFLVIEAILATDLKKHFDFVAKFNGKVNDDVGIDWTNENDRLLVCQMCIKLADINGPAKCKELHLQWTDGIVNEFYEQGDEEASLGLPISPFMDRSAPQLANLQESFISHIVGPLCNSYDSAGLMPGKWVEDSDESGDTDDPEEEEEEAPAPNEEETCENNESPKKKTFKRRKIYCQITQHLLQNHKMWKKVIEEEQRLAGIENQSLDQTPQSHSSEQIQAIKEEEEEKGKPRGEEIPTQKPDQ
Method in brief: as §2

PDE7A = PDE7A (Homo sapiens, UniProt Q13946); experiment: Recombinant PDE isozyme assay; type: biochemical
Method in brief: as §2

PDE1B = PDE1B (Homo sapiens, UniProt Q01064); experiment: Recombinant PDE isozyme assay; type: biochemical
Chain of PDE1B (Q01064 whole entry): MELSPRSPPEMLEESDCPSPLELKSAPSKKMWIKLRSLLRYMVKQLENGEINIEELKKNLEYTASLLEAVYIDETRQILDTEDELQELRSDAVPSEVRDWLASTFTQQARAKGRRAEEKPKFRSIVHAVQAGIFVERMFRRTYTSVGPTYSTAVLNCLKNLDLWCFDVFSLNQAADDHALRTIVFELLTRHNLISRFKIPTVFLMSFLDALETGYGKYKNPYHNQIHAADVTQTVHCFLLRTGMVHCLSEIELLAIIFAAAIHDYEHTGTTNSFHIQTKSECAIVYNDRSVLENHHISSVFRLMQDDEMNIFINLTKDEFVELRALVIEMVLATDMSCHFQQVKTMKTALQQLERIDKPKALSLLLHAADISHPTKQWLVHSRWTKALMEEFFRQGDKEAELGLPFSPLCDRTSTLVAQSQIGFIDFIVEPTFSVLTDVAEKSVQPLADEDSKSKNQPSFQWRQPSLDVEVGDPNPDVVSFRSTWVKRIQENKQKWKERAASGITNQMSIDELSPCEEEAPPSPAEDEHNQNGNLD
Method in brief: as §2

[15] = test system: normal fetal human colonocytes (FHC); experiment: Growth assay; type: cell-based
PDE5 = conditions: cited from earlier work

Which “tumor cell growth inhibitory activity” value (tumor cell growth) does the source give for CCCc1nn(C)c2c(=O)[nH]c(-c3cc(S(=O)(=O)N4CCN(C)CC4)ccc3OCC)nc12 [sildenafil] here?
The value was “completely inactive”.

With Nc1nc2c(nc(Br)n2[C@@H]2O[C@@H]3COP(=O)(O)O[C@H]3[C@H]2O)c(=O)[nH]1 [8-bromo-cGMP] as the compound, how does the “effect on β-catenin levels” value [1] read?
Its value is “suppress β-catenin levels”.

With CC1=C(CCNCc2ccccc2)c2cc(F)ccc2/C1=C\c1ccc([S+](C)[O-])cc1 (stereo not drawn) [SBA, (Z)-N-benzyl-2-(5-fluoro-2-methyl-1-(4-(methylsulfinyl)benzylidene)-1H-inden-3-yl)ethanamine] as the compound, how does the IC50 (PDE9A) read?
Its IC50 is greater than 100 µM.

And the IC50 [2]?
The IC50 was 5 µM.

What about the IC50 (PDE8A) of the same compound?
Its IC50 is greater than 100 µM.

And the “effect on intracellular cGMP (luminescence)” value [3]?
The value was “rapid and sustained increase in luminescence”.

What about the IC50 (PDE4B) of the same compound?
The IC50 was 75 µM.

What about the IC50 (PDE11A) of the same compound?
Its IC50 is greater than 100 µM.

What about the IC50 (PDE11A; read-out: cAMP IC50, PDE 11A, cAMP substrate) of the same compound?
Its IC50 is greater than 100 µM.

And the IC50 (PDE1A)?
Its IC50 is greater than 100 µM.

What about the IC50 (PDE1A; read-out: cAMP IC50, PDE 1A, cAMP substrate) of the same compound?
The IC50 was greater than 100 µM.

What about the “β-catenin–mediated Tcf transcriptional activity” value [4] of the same compound?
The value was “significant decrease”.

And the IC50 [5]?
Its IC50 is 8 µM.

What about the expression of survivin (survivin in HT-29 cells) of the same compound?
The expression of survivin was “decreased”.

What about the “apoptotic (TUNEL-positive) cells” value ([6]; 50 μmol/L) of the same compound?
The value was 75%.

And the IC50 [7]?
Its IC50 is greater than 200 µM.

What about the IC50 (PDE2A) of the same compound?
Its IC50 is greater than 100 µM.

And the IC50 (PDE2A; read-out: cAMP IC50, PDE 2A, cAMP substrate)?
The IC50 was greater than 100 µM.

And the IC50 (purified ovine COX-2)?
Its IC50 is greater than 200 µM.

And the inhibition at 50 µM [8]?
Its inhibition at 50 µM is 86%.

What about the “levels of cleaved caspase-3” value [9] of the same compound?
The value was “increased”.

What about the IC50 (PDE6C) of the same compound?
Its IC50 is greater than 100 µM.

What about the IC50 [10] of the same compound?
The IC50 was 9 µM.

What about the IC50 (purified ovine COX-1) of the same compound?
Its IC50 is greater than 200 µM.

What about the “time to reduced nuclear levels of β-catenin” value [11] of the same compound?
Its value is no more than 1 h.

And the IC50 (PDE3B)?
The IC50 was greater than 100 µM.

And the IC50 (PDE3B; read-out: cAMP IC50, PDE 3B, cAMP substrate)?
The IC50 was greater than 100 µM.

And the “time to increased phospho-VASP levels” value [12]?
Its value is no more than 1 h.

What about the IC50 (HT-29 colon tumor cells) of the same compound?
Its IC50 is 5 µM.

What about the IC50 [13] of the same compound?
Its IC50 is 3 to 5 µM.

And the “suppression of PGE2 production” value ([14]; LPS 10 μg/mL, 24 hours treatment)?
The value was “ineffective”.

What about the IC50 (PDE1C) of the same compound?
Its IC50 is greater than 100 µM.

And the IC50 (PDE1C; read-out: cAMP IC50, PDE 1C, cAMP substrate)?
The IC50 was greater than 100 µM.

What about the IC50 (PDE3A) of the same compound?
The IC50 was greater than 100 µM.

And the IC50 (PDE3A; read-out: cAMP IC50, PDE 3A, cAMP substrate)?
The IC50 was greater than 100 µM.

And the IC50 (PDE7A)?
Its IC50 is greater than 100 µM.

And the IC50 (PDE1B)?
The IC50 was greater than 100 µM.

And the IC50 (PDE1B; read-out: cAMP IC50, PDE 1B, cAMP substrate)?
Its IC50 is greater than 100 µM.

What about the “fold higher IC50 in FHC than in colon tumor cell lines” value ([15]; FHC vs HT-29 and HCT 116) of the same compound?
The value was greater than 6 fold.

What about the IC50 ([15]; Homo sapiens, read-out: growth inhibition IC50) of the same compound?
Its IC50 is 33 µM.

What does the source list for CN1CC(=O)N2[C@H](c3ccc4c(c3)OCO4)c3[nH]c4ccccc4c3C[C@@H]2C1=O [tadalafil]?
concentrations required to inhibit tumor cell growth (tumor cell growth): micromolar levels; concentrations required to inhibit PDE5 in cell-free assays (PDE5): nanomolar levels

Which IC50 [5] does the source give for CSc1ccc(/C=C2/C(C)=C(CC(=O)O)c3cc(F)ccc32)cc1 [sulindac sulfide, Sulindac sulfide, reference compound] here?
Its IC50 is 49 µM.

What about the “apoptotic (TUNEL-positive) cells” value ([6]; 100 μmol/L) of the same compound?
The value was 12%.

What about the IC50 [7] of the same compound?
Its IC50 is 133 µM.

What about the IC50 (purified ovine COX-1; read-out: COX-1 inhibition IC50, purified ovine COX-1) of the same compound?
Its IC50 is 2 µM.

And the IC50 [13]?
Its IC50 is 90 to 120 µM.

And the IC50 ([14]; Homo sapiens, U-937, 24 h, read-out: suppression of PGE2 production IC50)?
Its IC50 is 0.7 µM.
